# Screens as filed in PubChem BioAssay.
# Hits are enriched below; roughly 2% of the tested compounds scored in any of these assays.
# Hep lipid drop: modulators of hepatic lipid droplet formation; AML12 mouse hepatocytes, oleate lipid droplets, BODIPY imaging; AID 1656; inhibition, % at 6.5 µM; 240,000 tested, 0.4% active;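 active = lipid droplet intensity inhibited by at least 50%, with more than 500 cells counted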
#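 System: AML12 hepatocytes (mouse). Probe or stimulus: oleic acid at 100 µM to induce lipid droplet formation. Times: overnight treatment with compound plus oleate. Detection: Image-based BODIPY and DAPI two-channel analysis. Evaluation: percent inhibition of filter-corrected integrated lipid droplet intensity per well.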
# B2AR ag: human beta-2 adrenergic receptor agonism by FAP. Am2.2-beta2AR cells, FAP receptor internalization, flow cytometry. 340,000 tested, 0.43% active. response, % (no concentration beside the values). P07550;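 active = response above a set limit, near 3 SD of response in nonfluorescent compounds, cut at about 42% in these data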
# Target sequence (P07550 whole entry, looked up): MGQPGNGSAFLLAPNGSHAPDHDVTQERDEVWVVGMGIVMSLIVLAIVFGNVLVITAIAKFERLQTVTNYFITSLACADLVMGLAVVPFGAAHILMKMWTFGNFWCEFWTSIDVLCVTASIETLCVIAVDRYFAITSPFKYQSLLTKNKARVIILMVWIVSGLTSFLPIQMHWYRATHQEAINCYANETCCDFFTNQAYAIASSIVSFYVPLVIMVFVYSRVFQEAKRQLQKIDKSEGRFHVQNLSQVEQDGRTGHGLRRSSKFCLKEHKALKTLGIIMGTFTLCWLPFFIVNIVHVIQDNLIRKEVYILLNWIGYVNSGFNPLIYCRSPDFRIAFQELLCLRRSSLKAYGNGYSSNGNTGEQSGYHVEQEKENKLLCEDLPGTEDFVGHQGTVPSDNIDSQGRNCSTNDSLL
# NTR1 agonist: agonists of human neurotensin receptor NTR1. NTR1-U2OS beta-arrestin-GFP spot imaging, agonist mode. activation, % at 20 µM. 330,000 tested, 0.17% active. AID 493036;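 active = activation at or above 40% of the spot to cytoplasm intensity ratio, with at least 20 cells analyzed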;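 note: 0% = DMSO without peptide and 100% = 100 nM NTR1 peptide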
# Arrestin-AP2 inh: inhibitors of human beta-arrestin and AP2 interaction; FITC-arrestin peptide / GST-AP2 beads, flow cytometry; AP2 beta2 appendage carries R879A mutation; AID 504490; 340,000 tested, 0.31% active; inhibition, % at 10 µM;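 active = inhibition above a set limit, near 3 SD of compounds lacking own fluorescence, cut at about 54% in these data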;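 note: plate controls were DMSO wells for no effect and 5 µM unlabelled arrestin peptide for full effect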
#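 System: GST-AP2 R879A bound to glutathione beads, E. coli-expressed. Also added: 50 nM FITC-arrestin peptide. Schedule: compound with beads 12 min RT, then probe 1 h RT. Signal: bead flow cytometry, FITC channel. Read-out basis: percent response.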
# GRK2 aptamer HTS: human GRK2 inhibition via aptamer displacement; inhibition of aptamer binding, % at 10 µM; P25098; bead flow cytometry, FAM-aptamer displacement from GRK2; 330,000 tested, 0.59% active;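 active = inhibition of aptamer binding above 40%, roughly 3 SD of noise, on plates passing a quality check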;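 note: median bead fluorescence of bound FAM aptamer so fluorescent compounds give negative values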
# TAG inh: triacylglycerol accumulation inhibition; H9c2 cells, Nile Red lipid (TAG) fluorescence; cells loaded with 200 µM oleic acid; inhibition, % at 12.5 µM; 230,000 tested, 0.66% active;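 active = pattern-corrected inhibition of lipid staining of at least 50% with the nuclear-stain viability signal not falling by more than 50%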;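 note: 0% = DMSO wells and 100% = triacsin C control wells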
# NTR1 ag confirm: confirmation of agonists of human NTR1 | 480 tested, 38% active | NTR1-U2OS beta-arrestin-GFP translocation imaging | shares compounds with NTR1 agonist | activation, % at 20 µM;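 active = mean activation at 20 µM of at least 40%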;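 note: 0% = DMSO without peptide and 100% = 100 nM NTR1 peptide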
# B2AR ag CP1: agonists of human beta-2 adrenergic receptor; shares compounds with B2AR ag; Am2.2-beta2AR cells, FAP surface receptor, flow cytometry; active compounds read low; percent response (surface receptor), % at 10 µM; 1,100 tested, 25% active; AID 540358;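 active = surface receptor percent response at or below 58%, roughly 3 SD from nonfluorescent compounds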
# B2AR FAP counter: flagged in Am2.2 fluorescence counterscreen for beta-2AR agonists; shares compounds with B2AR ag; Am2.2 cells, FAP fluorogen flow cytometry; active compounds read low; calls only at 10 µM; 1,100 tested, under 10 active;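 active = percent response below a set limit in fluorescence channel 1 and below 50% in channel 8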
# Numbers without * were called inactive; i = inactive; . = no result shown.
SMILES,Hep lipid drop,B2AR ag,NTR1 agonist,Arrestin-AP2 inh,GRK2 aptamer HTS,TAG inh,B2AR ag CP1,B2AR FAP counter,others
COc1ccc(CC(C)NCCC(c2ccccc2)c2ccccc2)cc1 (stereo not drawn),11,21,7,8,0,.,105,i,
CC(=O)OCC[N+](C)(C)C,1,-1,10,6,3,3,.,.,
Brc1ccc2c(c1)C(OC1CN3CCC1CC3)c1ccccc1CS2 (stereo not drawn),-91,50*,10,2,0,.,77,i,
COc1ccc(OC)c([C@@H](O)[C@H](C)NC(C)(C)C)c1,10,-5,2,1,0,-2,121,i,
COc1ccc(-n2c(O)c(C=NCc3ccc4c(c3)OCO4)c(=O)[nH]c2=O)cc1,-8,-6,-1,12,1,6,.,.,
CC[n+]1c(/C=C/C=C/c2ccc(N(C)C)cc2)sc2ccccc21,-99,46*,11,17,22,22,105,i,
OC12ONC(c3ccccn3)C1N1CCC2CC1 (stereo not drawn),0,8,-1,0,0,.,83,i,
NC(N)=Nc1ccc2[nH]c3c(c2c1)C[C@@]1(O)[C@H]2Cc4ccc(O)c5c4[C@@]1(CCN2CC1CC1)[C@H]3O5,.,-7,6,32,0,4,.,.,
Cc1cc(C)cc(N2C(=O)NC(=O)/C(=C\c3cccn3-c3ccccc3)C2=O)c1,-4,13,76*,7,0,2,.,.,NTR1 ag confirm=67*
CCOc1cc(CNC(C)C(O)c2ccccc2)cc(Cl)c1OCC (stereo not drawn),-53,0,2,-15,0,.,112,i,
CC(NCc1ccccc1C(F)(F)F)C(O)c1ccccc1 (stereo not drawn),-5,-2,-1,-17,0,-5,102,i,
C=C1C2[C@H](OC(C)=O)[C@@H]3CC(=O)[C@]4(C)OC[C@@]3(C)[C@@]4(O)[C@@H](OC(C)=O)[C@H](OC(C)=O)[C@@]2(COC(=O)c2ccccc2)[C@@H](OC(C)=O)C[C@@H]1O (stereo partly drawn),-1,5,0,4,0,.,.,.,
CC(NCc1ccc(Cl)c(Cl)c1)C(O)c1ccccc1 (stereo not drawn),-12,4,-2,2,1,.,85,i,
CCCCCCC(Cl)(Cn1ccnc1)c1ccccc1 (stereo not drawn),.,6,1,16,3,-4,.,.,
CCC(=O)Nc1ccc(Cl)c(Cl)c1,.,-4,.,-4,.,-22,.,.,
CN1OC[C@@H]2CN[C@H](c3ccccc3Br)C[C@@H]21,.,-5,.,16,.,-15,.,.,
CCCCNC(C)Cc1ccccc1 (stereo not drawn),.,-2,1,15,0,.,.,.,
C[C@@H]1C[C@@H]([C@H](O)CC2CC(=O)NC(=O)C2)C(=O)[C@@H](C)C1,.,11,0,-8,0,.,.,.,
CC(=O)N(C)CC#CCN1CCCC(CO)C1 (stereo not drawn),.,6,-6,-1,4,23,.,.,
O=c1[nH]c(O)c(C=Nc2ccccc2Sc2ccccc2)c(=O)[nH]1,-16,3,0,34,1,-17,.,.,
COC(=O)C1=C(c2ccc(F)cc2OCc2ccccc2)C[C@@H]2CC[C@H]1N2C(=O)NCc1ccc(Br)cc1,.,4,0,-7,6,-3,.,.,
COC(=O)C1=C(c2ccc(S(C)(=O)=O)cc2)C[C@@H]2CC[C@H]1N2C(=O)NCCNC(C)=O,.,-11,0,7,4,.,.,.,
CC(NCc1ccccc1Cl)C(O)c1ccccc1 (stereo not drawn),.,0,0,7,1,.,112,i,
C[CH2][Hg][S]c1ccccc1C(=O)O,.,35,97*,-4,0,99,.,.,NTR1 ag confirm=95*
